Columns and labels:
HeLa = experiment: Antiproliferative activity against human HeLa cells after 72 hrs by MTT assay; type: functional, cell-based
Outline: (§1)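 Cells grown in MEM with 10% FCS, 1% non-essential amino acids and 1% penicillin-streptomycin. Seeded at 5000 cells/well, exposed to 0.1–30.0 µM compound for 72 h. MTT (5 mg/ml solution) was then added for 4 h, formazan dissolved in DMSO, and absorbance read at 545 nm. Cisplatin served as positive control. IC50 came from sigmoidal dose–response fits (log inhibitor vs normalized response, variable slope).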

SiHa = experiment: Antiproliferative activity against human SiHa cells after 72 hrs by MTT assay; type: functional, cell-based; outline: as §1
MCF7 = experiment: Antiproliferative activity against human MCF7 cells after 72 hrs by MTT assay; type: functional, cell-based; conditions: MCF7, 72 h; outline: as §1
[1] = Cytotoxicity against mouse L5178 cells expressing human ABCB1 after 48 hrs by MTT assay; type: functional, cell-based; conditions: L5178, 48 h
Outline: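 Parental mouse lymphoma L5178 and the MDR line made by pHa MDR1/A retrovirus transfection, selected with 60 µg/L colchicine. Grown in McCoy's 5A with horse serum at 37°C, 5% CO2. 5 x 10^4 cells/well, serial compound dilutions, 48 h. MTT added to 0.5 mg/mL final for 4 h, then 10% SDS in 0.01 M HCl overnight, OD read at 540 and 630 nm. IC50 taken as median cytotoxic activity (Dm) from control lanes of checkerboard plates, n=2.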

[2] = Synergistic cytotoxicity against mouse L5178 cells expressing human ABCB1 assessed as combination index at ED50 using 15:1 test compound to doxorubicin ratio after 48 hrs by MTT-based checkerboard microplate method; type: functional
Outline: (§2)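 Checkerboard microplate combinations of compound with doxorubicin at constant molar ratios. 5 × 10^4 cells/well in McCoy's 5A, 48 h at 37°C, 5% CO2. MTT added to 0.5 mg/mL final for 4 h, SDS/HCl overnight, OD read at 540 and 630 nm. Combination indices derived per ratio for 50%, 75% and 90% growth inhibition by median-effect analysis.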

[3] = Synergistic cytotoxicity against mouse L5178 cells assessed as combination index at ED90 using 150:1 test compound to doxorubicin ratio after 48 hrs by MTT-based checkerboard microplate method; type: functional; outline: as §2
[4] = Synergistic cytotoxicity against mouse L5178 cells expressing human ABCB1 assessed as combination index at ED75 using 30:1 test compound to doxorubicin ratio after 48 hrs by MTT-based checkerboard microplate method; type: functional; outline: as §2
[5] = Synergistic cytotoxicity against mouse L5178 cells assessed as combination index at ED75 using 75:1 test compound to doxorubicin ratio after 48 hrs by MTT-based checkerboard microplate method; type: functional; outline: as §2
[6] = Synergistic cytotoxicity against mouse L5178 cells expressing human ABCB1 assessed as combination index at ED75 using 60:1 test compound to doxorubicin ratio after 48 hrs by MTT-based checkerboard microplate method; type: functional; outline: as §2
[7] = Synergistic cytotoxicity against mouse L5178 cells assessed as combination index at ED50 using 300:1 test compound to doxorubicin ratio after 48 hrs by MTT-based checkerboard microplate method; type: functional; outline: as §2
[8] = Synergistic cytotoxicity against mouse L5178 cells assessed as combination index at ED75 using 300:1 test compound to doxorubicin ratio after 48 hrs by MTT-based checkerboard microplate method; type: functional; outline: as §2
[9] = Synergistic cytotoxicity against mouse L5178 cells assessed as combination index at ED50 using 18.75:1 test compound to doxorubicin ratio after 48 hrs by MTT-based checkerboard microplate method; type: functional; outline: as §2
[10] = Synergistic cytotoxicity against mouse L5178 cells assessed as combination index at ED75 using 18.75:1 test compound to doxorubicin ratio after 48 hrs by MTT-based checkerboard microplate method; type: functional; outline: as §2
[11] = Synergistic cytotoxicity against mouse L5178 cells assessed as combination index at ED90 using 18.75:1 test compound to doxorubicin ratio after 48 hrs by MTT-based checkerboard microplate method; type: functional; outline: as §2
[12] = Synergistic cytotoxicity against mouse L5178 cells expressing human ABCB1 assessed as combination index at ED50 using 1.875:1 test compound to doxorubicin ratio after 48 hrs by MTT-based checkerboard microplate method; type: functional; outline: as §2
[13] = Synergistic cytotoxicity against mouse L5178 cells expressing human ABCB1 assessed as combination index at ED75 using 1.875:1 test compound to doxorubicin ratio after 48 hrs by MTT-based checkerboard microplate method; type: functional; outline: as §2
[14] = Synergistic cytotoxicity against mouse L5178 cells expressing human ABCB1 assessed as combination index at ED90 using 1.875:1 test compound to doxorubicin ratio after 48 hrs by MTT-based checkerboard microplate method; type: functional; outline: as §2

| Structure (SMILES) | IC50 (HeLa) [µM] | IC50 (SiHa) [µM] | IC50 (MCF7) [µM] | IC50 [1] [µM] | CI [2] | CI [3] | CI [4] | CI [5] | CI [6] | CI [7] | CI [8] | CI [9] | CI [10] | CI [11] | CI [12] | CI [13] | CI [14] |
| --- | --- | --- | --- | --- | --- | --- | --- | --- | --- | --- | --- | --- | --- | --- | --- | --- | --- |
| CC(C)(O)CC[C@H]1OC(C)(C)O[C@]1(C)[C@H]1CC=C2C3=C/C(=N/OC(C)(C)C)[C@@H]4C[C@H]5OC(C)(C)O[C@H]5C[C@]4(C)[C@H]3CC[C@@]21C | 20.7 | 8.14 | 17.3 | 51.2 | 0.5 | 0.79 | 0.32 | 0.67 | 0.5 | 1.05 | 1.06 | – | – | – | – | – | – |
| C=CCO/N=C1/C=C2[C@H](CC[C@]3(C)[C@@H]([C@@]4(C)OC(C)(C)O[C@@H]4CCC(C)(C)O)CC[C@@]23O)[C@@]2(C)C[C@@H]3OC(C)(C)O[C@@H]3C[C@@H]12 | 17.6 | > 30 | 17.2 | 49.3 | 0.17 | 1.31 | 0.22 | 0.83 | 0.32 | 0.93 | 1.18 | 1.05 | 1.13 | 1.25 | – | – | – |
| CC(C)(O)CC[C@H]1OC(C)(C)O[C@]1(C)[C@H]1CC=C2C3=C/C(=N\OC(C)(C)C)[C@@H]4C[C@H]5OC(C)(C)O[C@H]5C[C@]4(C)[C@H]3CC[C@@]21C | 26.1 | 14.2 | 19.3 | 65.4 | 0.89 | 0.84 | 0.38 | 1.03 | 0.57 | 0.77 | 0.87 | – | – | – | – | – | – |
| CO/N=C1/C=C2C3=CC[C@H]([C@@]4(C)OC(C)(C)O[C@@H]4CCC(C)(C)O)[C@@]3(C)CC[C@@H]2[C@@]2(C)C[C@@H]3OC(C)(C)O[C@@H]3C[C@@H]12 | 15.4 | > 30 | 18 | 53.1 | 0.75 | 0.64 | 0.22 | 0.5 | 0.34 | 0.85 | 0.83 | – | – | – | – | – | – |
| CCO/N=C1/C=C2[C@H](CC[C@]3(C)[C@@H]([C@@]4(C)OC(C)(C)O[C@@H]4CCC(C)(C)O)CC[C@@]23O)[C@@]2(C)C[C@@H]3OC(C)(C)O[C@@H]3C[C@@H]12 | 29.1 | > 30 | 13.1 | 42.2 | 0.62 | 0.73 | 0.23 | 0.58 | – | 0.8 | 0.88 | – | – | – | 0.36 | 0.17 | 0.1 |
| CCO/N=C1/C=C2C3=CC[C@H]([C@@]4(C)OC(C)(C)O[C@@H]4CCC(C)(C)O)[C@@]3(C)CC[C@@H]2[C@@]2(C)C[C@@H]3OC(C)(C)O[C@@H]3C[C@@H]12 | 30 | > 30 | 19.6 | 58.9 | 0.42 | 0.56 | 0.2 | 0.5 | 0.36 | 0.59 | 0.66 | – | – | – | – | – | – |
| C=CCO/N=C1/C=C2C3=CC[C@H]([C@@]4(C)OC(C)(C)O[C@@H]4CCC(C)(C)O)[C@@]3(C)CC[C@@H]2[C@@]2(C)C[C@@H]3OC(C)(C)O[C@@H]3C[C@@H]12 | > 30 | > 30 | 24.2 | 52.7 | 0.5 | 0.8 | 0.32 | 0.5 | 0.39 | 0.73 | 0.88 | – | – | – | – | – | – |
